In ChEMBL document CHEMBL1152930, “Discovery of tetrahydrotetramethylnaphthalene analogs as adult T-cell leukemia cell-selective proliferation inhibitors in a small chemical library constructed based on multi-template hypothesis” (Bioorg Med Chem, 2009):

Columns and labels:
MOLT-4 [1] = test: Antiproliferative activity against HTLV1-deficient human MOLT4 cells after 4 days by MTT assay; format: functional, cell-based; details: MOLT-4, 96 h
In short: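 Cells were cultured without or with a range of test-compound concentrations for 4 days. Viable cell number was then measured by MTT, and IC50 values were calculated from it. The same protocol was run in parallel on S1T cells, an ATL patient-derived line.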

[2] = Antiproliferative activity against HTLV1-carrying human S1T cells isolated from peripheral blood mononuclear cells of adult T leukemic patient after 4 days by MTT assay; format: functional; details: 96 h
In short: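 Cells grown 4 days without or with a range of compound concentrations; viable cell number read by MTT; IC₅₀ calculated from the resulting data.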

MOLT-4 [3] = test: Selectivity index, ratio of IC50 for HTLV1-deficient human MOLT4 cells to IC50 for HTLV1-carrying S1T cells isolated from peripheral blood mononuclear cells of adult T leukemic patient; format: functional
In short: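 SI taken as IC₅₀ in MOLT-4 over IC₅₀ in S1T cells. Both IC₅₀ values come from 4-day MTT viable-cell counts over a range of concentrations.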

U-937 = test: Antiproliferative activity against human U937 cells; format: functional, cell-based
Jurkat = test: Antiproliferative activity against human Jurkat cells; format: functional, cell-based
HL-60 = test: Antiproliferative activity against human HL60 cells; format: functional, cell-based
MOLT-4 [4] = test: Antiproliferative activity against human MOLT4 cells; format: functional, cell-based
[5] = Cell cycle arrest in HTLV1-carrying human S1T cells isolated from peripheral blood mononuclear cells of adult T leukemic patient assessed as accumulation at G2/M phase at 20 uM after 24 hrs using propidium iodide/RNA staining buffer by FACS analysis; format: functional
In short: (§1)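 Cells seeded at 1 × 10⁶/ml with or without 20 µM compound for 24 h. Then PBS wash, fixing in 1% paraformaldehyde, permeabilising in 70% ethanol and 15 min propidium iodide/RNA staining. Phase populations given as % of cells.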

MOLT-4 [6] = test: Induction of apoptosis in HTLV1-deficient human MOLT4 cells at 20 uM after 24 hrs using fluorescein isothiocyanate-conjugated annexin V staining by FACS analysis; format: functional
In short: (§2)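 Cells seeded at 1 × 10⁶/ml and held with or without 20 µM compound for 24 or 48 h. Apoptotic cells given as %; relative values are the ratio of treated to untreated apoptosis %.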

[7] = Induction of apoptosis in HTLV1-carrying human S1T cells isolated from peripheral blood mononuclear cells of adult T leukemic patient at 20 uM after 24 hrs using fluorescein isothiocyanate-conjugated annexin V staining by FACS analysis relative to control; format: functional; in short: as §2
[8] = Induction of apoptosis in HTLV1-carrying human S1T cells isolated from peripheral blood mononuclear cells of adult T leukemic patient at 20 uM after 48 hrs using fluorescein isothiocyanate-conjugated annexin V staining by FACS analysis; format: functional; in short: as §2
[9] = Cell cycle arrest in HTLV1-carrying human S1T cells isolated from peripheral blood mononuclear cells of adult T leukemic patient assessed as accumulation at S phase at 20 uM after 24 hrs using propidium iodide/RNA staining buffer by FACS analysis; format: functional; in short: as §1
MOLT-4 [10] = test: Induction of apoptosis in HTLV1-deficient human MOLT4 cells at 20 uM after 48 hrs using fluorescein isothiocyanate-conjugated annexin V staining by FACS analysis; format: functional; in short: as §2
MOLT-4 [11] = test: Cell cycle arrest in HTLV1-deficient human MOLT4 cells assessed as accumulation at G2/M phase at 20 uM after 24 hrs using propidium iodide/RNA staining buffer by FACS analysis; format: functional; in short: as §1
MOLT-4 [12] = test: Cell cycle arrest in HTLV1-deficient human MOLT4 cells assessed as accumulation at S phase at 20 uM after 24 hrs using propidium iodide/RNA staining buffer by FACS analysis; format: functional; in short: as §1
[13] = Induction of apoptosis in HTLV1-carrying human S1T cells isolated from peripheral blood mononuclear cells of adult T leukemic patient at 20 uM after 24 hrs using fluorescein isothiocyanate-conjugated annexin V staining by FACS analysis; format: functional; in short: as §2
[14] = Induction of apoptosis in HTLV1-carrying human S1T cells isolated from peripheral blood mononuclear cells of adult T leukemic patient at 20 uM after 48 hrs using fluorescein isothiocyanate-conjugated annexin V staining by FACS analysis relative to control; format: functional; in short: as §2
MOLT-4 [15] = test: Cell cycle arrest in HTLV1-deficient human MOLT4 cells assessed as accumulation at G0/G1 phase at 20 uM after 24 hrs using propidium iodide/RNA staining buffer by FACS analysis; format: functional; in short: as §1
[16] = Cell cycle arrest in HTLV1-carrying human S1T cells isolated from peripheral blood mononuclear cells of adult T leukemic patient assessed as accumulation at G0/G1 phase at 20 uM after 24 hrs using propidium iodide/RNA staining buffer by FACS analysis; format: functional; in short: as §1

SMILES	IC50 (MOLT-4 [1])	IC50 [2]	Ratio IC50 (MOLT-4 [3])	other results
CC1(C)CCC(C)(C)c2ccccc21	> 100 µM	> 100 µM		
CC1(C)CCC(C)(C)c2cc(C(=O)O)c(O)cc21	44.4 µM	29.7 µM	1.5	
CC1(C)CCC(C)(C)c2cc(C(=O)O)ccc21	61.1 µM	> 100 µM		
CCC(=O)c1cc2c(cc1O)C(C)(C)CCC2(C)C	32.3 µM	4.7 µM	6.9	
CC(=S)c1cc2c(cc1O)C(C)(C)CCC2(C)C	36.4 µM	6.9 µM	5.3	
CC(=O)c1cc(C)cc(C)c1	> 100 µM	> 100 µM		
CC(C)C(=O)c1ccc2c(c1)C(C)(C)CCC2(C)C	34.6 µM	3.8 µM	9.1	
CC(=O)c1ccc2c(c1)C(C)(C)CCC2(C)C	66 µM	6.9 µM	9.6	
CCC(=O)c1ccc2c(c1)C(C)(C)CCC2(C)C	21.5 µM	4.7 µM	4.6	
CC(O)c1ccc2c(c1)C(C)(C)CCC2(C)C (racemic)	34.4 µM	39.3 µM	0.87	
CC(C)(C)C(=O)c1cc2c(cc1O)C(C)(C)CCC2(C)C	43.2 µM	41.5 µM	1	
COc1cc2c(cc1C(C)=O)C(C)(C)CCC2(C)C	11.9 µM	7 µM	1.7	
CC(C)C(=O)c1cc2c(cc1O)C(C)(C)CCC2(C)C	31.9 µM	6 µM	5.3	
CC1(C)CCC(C)(C)c2cc(C(N)=O)ccc21	39.4 µM	37 µM	1.1	
CC1(C)CCC(C)(C)c2cc(NC(=O)c3ccc(C(=O)O)cc3)ccc21 [TAMIBAROTENE]				IC50 (U-937): 20.2 µM; IC50 (Jurkat): 17.3 µM; IC50 (HL-60): 6 µM; IC50 (MOLT-4 [4]): 19.5 µM
CC(=O)c1ccc(C)c(C)c1	> 100 µM	> 100 µM		
CC1(C)CCC(C)(C)c2cc(C(=O)c3ccccc3)ccc21	11.8 µM	7 µM	1.7	
CON(C)C(=O)c1ccc2c(c1)C(C)(C)CCC2(C)C	9.9 µM	12.6 µM	0.8	
CC(=O)c1ccc(C)cc1C	> 100 µM	> 100 µM		
CC(=O)c1cc2c(cc1O)C(C)(C)CCC2(C)C	82.9 µM	6.7 µM	12.4	Activity [5]: 23%; Activity (MOLT-4 [6]): 7%; Activity [7]: 1.3%; Activity [8]: 10.1%; Activity [9]: 40%; Activity (MOLT-4 [10]): 4%; Activity (MOLT-4 [11]): 11.1%; Activity (MOLT-4 [12]): 46.76%; Activity [13]: 10.1%; Activity [14]: 2.1%; Activity (MOLT-4 [15]): 42.14%; Activity [16]: 37%
CC1(C)CCC(C)(C)c2cc(C(=O)c3ccccc3)c(O)cc21	28.3 µM	15.2 µM	1.9	
CC1(C)CCC(C)(C)c2cc(C=O)ccc21	24.8 µM	33 µM	0.75	
